Screening data: PubChem, several laboratories
ABHD5 PLIN5 PPI: blocks binding of human ABHD5 to perilipin-5 | Q00G26+Q8WTS1 | Split G. princeps luciferase complementation, luminescence, 4 h | inhibition, % at 4 µM | 360,000 tested, 0.78% active;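 active means inhibition above the mean inhibition across every tested compound plus 3 SD, cut at about 22% in these data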;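 further: 0% = DMSO only wells and the 100% control is not disclosed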
MC4R antagonist: antagonists of human melanocortin 4 receptor (MC4R); AID 540295; P32245; 360,000 tested, 0.48% active; inhibition, % at 6.5 µM; MC4R-expressing cells, MTII-stimulated cAMP, LANCE TR-FRET;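 active means inhibition above its plate's cutoff, the mean of tested wells on that plate plus 3 SD, cut at about 29% in these data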;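 further: 0% = Melanotan II alone and 100% = Melanotan II plus saturating MCL0020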
Target sequence (P32245 whole entry, looked up): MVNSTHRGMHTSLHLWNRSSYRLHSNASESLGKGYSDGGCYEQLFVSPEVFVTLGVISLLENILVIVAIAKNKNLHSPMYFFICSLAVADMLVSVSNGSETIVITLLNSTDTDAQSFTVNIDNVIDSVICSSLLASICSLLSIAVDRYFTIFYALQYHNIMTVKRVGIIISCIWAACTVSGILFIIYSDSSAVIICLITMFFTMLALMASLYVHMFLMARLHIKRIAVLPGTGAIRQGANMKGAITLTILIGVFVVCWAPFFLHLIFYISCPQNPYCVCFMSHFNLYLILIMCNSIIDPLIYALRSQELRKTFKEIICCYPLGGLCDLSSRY
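Test system: U2OS cells stably expressing human melanocortin 4 receptor (MC4R); also added: Melanotan II challenge; compound: 6.5 µM single dose; timing: 30-min compound preincubation, 1-h Melanotan II challenge, 1-h detection, room temperature; signal: Eu-cAMP/anti-cAMP TR-FRET, emission 671 nm; repeats: one well per compound, no replicates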
MC4R ag barr: activates human MC4R beta-arrestin recruitment; P32245; U2OS MC4R beta-arrestin complementation, luminescence; percent of melanotan II response, DMSO zero; activation, % at 8.9 µM; 360,000 tested, 0.98% active; AID 540308;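 active means activation above a per-plate cutoff, the mean activation of sample wells on that plate plus 3 SD, cut at about 8% in these data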
PfG6PD inh: PfG6PD (Plasmodium falciparum) enzyme inhibition | PfGluPho enzyme, NADPH resazurin-diaphorase fluorescence | inhibition, % at 20 µM | 350,000 tested, 0.78% active | AID 504690;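 active means inhibition reaching at least a set limit at 20 µM in the primary screen, cut at about 59% in these data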;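 further: 0% = DMSO wells with substrate and 100% = DMSO wells lacking glucose-6-phosphate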
Beta2AR agonist: activates human beta-2 adrenergic receptor causing internalization; P07550; Am2.2-beta2AR cells, FAP receptor internalization, flow cytometry; response, % (no concentration beside the values); 340,000 tested, 0.43% active;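 active means response above a set limit, near 3 SD of response in nonfluorescent compounds, cut at about 42% in these data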
MC4R barr conf: human MC4R beta-arrestin agonism confirmation. shares compounds with MC4R ag barr. U2OS MC4R beta-arrestin recruitment, luminescence; scaled DMSO 0%, Melanotan II 100%. activation, % at 8.9 µM. 2,400 tested, 31% active. AID 602192;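 active means mean activation across replicates above the hit cutoff set in the earlier primary screen, cut at about 8% in these data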
MOR DOR agonist: activates mu-delta opioid heterodimer, MC4R agonist counter-screen; shares compounds with MC4R ag barr; U2OS PathHunter beta-arrestin, beta-gal luminescence; percent of deltorphin B response, DMSO zero; activation, % at 9.2 µM; 2,400 tested, 5.8% active; AID 602194;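 active means mean activation across replicates exceeds the hit threshold derived in the earlier primary screen, cut at about 18% in these data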;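 further: 100% = deltorphin B at 0.9 µM final and 0% = DMSO alone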
Numbers without * were called inactive; / = no result shown. This is a sample that favours compounds with a hit; in the whole collection about 3% have one here.

SMILES	ABHD5 PLIN5 PPI	MC4R antagonist	MC4R ag barr	PfG6PD inh	Beta2AR agonist	MC4R barr conf	MOR DOR agonist
COc1cc(C2C(C(=O)c3ccc(C)o3)=C(O)C(=O)N2CCN2CCOCC2)ccc1OCCC(C)C (configuration not stated)	6	21	-3	8	-3	/	/
COC(=O)[C@@]12CCCCN1[C@H](c1ccc(-c3cc(C(C)=O)cs3)cc1)[C@H]1C(=O)N(C)C(=O)[C@H]12	-5	0	1	16	8	/	/
COc1ccc(Br)cc1/C=C/C(=O)Nc1ccc2ccccc2c1	-3	-2	-1	14	4	/	/
O=C(CSc1ccc2nnc(-c3cccnc3)n2n1)Nc1ccc(F)cc1F	11	10	0	-16	5	/	/
N#C/C(=C(/O)COC(=O)CSc1ccc(Cl)cc1)c1nc2ccccc2[nH]1	-3	3	9.7*	-14	20	-4	4
O=C(Cn1c(=O)n(CC2CCCO2)c(=O)c2ccccc21)c1ccc(Cl)c(Cl)c1 (configuration not stated)	-3	6	11*	-7	-8	-1	3
Clc1ccc(CSc2nnc(-c3ccncc3)s2)cc1	3	3	0	8	-4	/	/
C=CCn1c(CCCOc2ccc(Cl)cc2Cl)nnc1SCC(=O)Nc1nccs1	-7	-6	9.7*	-19	4	1	6
Cc1ccc(S(=O)(=O)N(C)C)cc1-n1c(SCC(=O)Nc2ccc(F)c(F)c2F)nc2ccccc2c1=O	5	17	-2	16	-5	/	/
O=C(NCCN1CCCCCC1)C1CCCN1S(=O)(=O)c1cccc2nsnc12 (configuration not stated)	1	7	-1	3	3	/	/
Cc1c(C(=O)Nc2ccc(C(F)(F)F)cc2)sc2ncn(CC(=O)N3CCN(c4ccccn4)CC3)c(=O)c12	0	-5	14*	3	10	5	9
O=C1COc2ccc(C(=O)COC(=O)CNC(=O)C3CCCCC3)cc2N1	-5	4	-3	-2	2	/	/
O=C(Nc1ccccc1)NC1CCCCNC1=O (configuration not stated)	-2	11	0	2	-4	/	/
Cc1ccc(NC(=S)NC(=O)c2ccc(-c3ccc(Cl)cc3)o2)c(O)c1	1	7	16*	-11	-5	21*	2
CCOc1ccc(/C=N/OCC(=O)Nc2ccc(OCc3ccccc3)cc2)cc1OC	8	12	13*	-16	-24	8.2*	2
Cc1cc(C)cc(NC(=S)NCCN(C2CCCCC2)C2CCCC2)c1	-1	-6	2	3	5	/	/
Cc1nn(C(C)C(=O)NCC2CCCO2)c(C)c1[N+](=O)[O-] (configuration not stated)	-5	0	-3	-8	2	/	/
CCc1c(C(=O)Nc2cc(C)ccc2OC)[nH]c(C)c1C(C)=O	3	3	11*	-13	-2	10*	6
O=C(NCCCn1ccnc1)/C(=C\c1ccc(Br)cc1)NC(=O)c1ccccc1	9	18	-3	-11	-3	/	/
O=C1CN(C(=O)COC(=O)/C=C/c2ccc(OC(F)F)cc2)c2ccccc2N1	4	-5	11*	-7	0	-1	3
COc1cc(-c2nnc3sc(Cc4ccc(Cl)cc4)nn23)cc(OC)c1OC	-4	-66	14*	45	5	11*	3
CCCCNS(=O)(=O)c1ccc2nc(-c3cccnc3)cc(C(=O)NCCCOC)c2c1	1	8	-1	-9	-5	/	/
COC(=O)c1cc(=O)nc2sc(-c3cccs3)nn12	6	6	-1	8	-2	/	/
Cc1noc(C)c1COc1cccc(C(=O)OCC(=O)NC(=O)c2ccc(OC(F)F)cc2)c1	-5	6	25*	-20	7	6	4
O=C(NNC(=O)c1ccncc1)Nc1ccc(N=Nc2ccccc2)cc1	0	10	-3	-17	10	/	/
SMILES	ABHD5 PLIN5 PPI	MC4R antagonist	MC4R ag barr	PfG6PD inh	Beta2AR agonist	MC4R barr conf	MOR DOR agonist
COc1ccc(CCN2C(=O)c3ccncc3C2=O)cc1OC	7	7	14*	2	4	1	3
CCC(C)Sc1ccc(-c2nc3ccc(C)cn3c2NCc2ccccc2)cc1 (configuration not stated)	-9	10	12*	14	4	5	8
Cc1ccc(C(C(=O)NC2CCCCC2)N(C(=O)Cc2c[nH]c3ccccc23)c2ccccc2)o1 (configuration not stated)	-9	-6	12*	-8	7	6	10
C/C(=N\Nc1ccc(C#N)cc1[N+](=O)[O-])c1ccc(O)cc1	6	4	10*	-3	-3	6	8
O=[N+]([O-])c1ccc(N/N=C2/CCCCC2c2ccccn2)cc1 (configuration not stated)	-2	-2	-4	39	6	/	/
CC(=O)Nc1cc(-c2ccsc2)cn2c(-c3ccc(F)cc3)cnc12	1	-4	18*	/	/	13*	4
CCc1nc(SCC(=O)Nc2nnc(CC)s2)c2c(=O)n(C)c(=O)n(C)c2n1	1	15	1	-17	-18	/	/
Cc1cc(OCC(=O)Nc2sc3c(c2C#N)CC(C)(C)NC3(C)C)c(C(C)C)cc1Cl	3	4	14*	16	28	8.5*	8
CC(C)(C)c1cc(-c2ccco2)c(C#N)c(SCC#N)n1	-4	13	19*	-2	5	1	7
O=C(CNC(=S)NC(=O)c1ccc(Cl)cc1)c1ccccc1	-6	-1	12*	-4	-1	2	3
O=C(Nc1ccccc1)Nc1ccc2ccccc2n1	-7	-3	12*	-3	8	1	4
COC(=O)c1c(NC(=O)C(C)(C)C)sc2c1CCN(Cc1ccccc1)C2	3	-9	11*	13	13	6	5
OCc1nc2ccccc2n1Cc1ccc(Cl)cc1	1	9	1	-20	-1	/	/
Cc1ccc2nc(SCC(=O)c3c[nH]c4ccccc34)[nH]c2c1	0	-2	12*	16	-3	5	4
COc1ccc2c(c1)CCc1c(C(=O)Nc3ccc(OC)c(OC)c3)noc1-2	-7	1	20*	2	6	2	8
CN(CCC#N)C(=O)COC(=O)c1ccc2c(c1)C(=O)N(C1CCCCC1)C2=O	-1	3	-2	2	-2	/	/
O=[N+]([O-])c1ccc(/C=C/c2ccc3cccc([N+](=O)[O-])c3n2)cc1	-3	4	10*	27	3	4	7
Cc1cc(=O)oc2cc(OCC(=O)NCCc3c[nH]c4ccc(F)cc34)ccc12	-7	3	2	-3	-1	/	/
